XBP1 UPR activ – adaptive UPR (XBP1) activation | CHO-XBP1 luciferase reporter, IRE1-XBP1 UPR activation, luminescence; percent of tunicamycin response, DMSO as zero | activation, % at 20 µM | 0.33% of 330,000 active;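 active = versus positive control, 20 µM dose yields 30% or more activation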;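 note: 100% = tunicamycin at 10 µg/mL and 0% = DMSO only wells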
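Signal: luciferase luminescence; Assay system: CHO-XBP1 luciferase reporter cells; Amount: one thousand reporter cells per well; Dosing: 20 µM single concentration, DMSO 1%; Benchmarks: high control tunicamycin 10 µg/mL final, low control DMSO vehicle only; Schedule: 6 h compound exposure at 37 °C, 5% CO2; Evaluation: percent activation relative to tunicamycin reference.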
CHOP UPR activ – activators of apoptotic arm of unfolded protein response (CHOP); CHO-CHOP luciferase reporter, UPR activation, luminescence; percent of tunicamycin response over DMSO baseline; activation, % at 10 µM; 0.34% of 330,000 active; AID 449763;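 active = at 10 µM dose, activation of 40% or more, normalized to positive control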;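 note: 100% = tunicamycin at 10 µg/mL and 0% = DMSO alone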
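Assay system: CHO cells with stable CHOP pathway luciferase reporter; Buffer or medium: F12 plus 10% serum; Times: 16-18 h cell attachment, then 6 h compound exposure, 37 °C; Signal: luciferase luminescence; Read-out basis: percent activation relative to tunicamycin control; Control set: tunicamycin high control, DMSO low control.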
T cruzi repl – blocks replication of Trypanosoma cruzi. T. cruzi beta-gal in NIH3T3, luminescence, 90 h. AID 1885. 1.4% of 300,000 active. inhibition, % (no concentration beside the values);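 active = mean inhibition across valid replicates above about 55%, limit read from the data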;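 note: signal also drops with host cell toxicity which is not excluded here; 0% = plate median of DMSO wells and 100% = zero luminescence signal; higher percent means less beta-gal luminescence so fewer parasites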
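Assay system: NIH/3T3 fibroblasts plus reporter T. cruzi. Amount: NIH/3T3 cells, 5,000 per well. Buffer or medium: DMEM, 2% fetal bovine serum. Doses: compound pinned at 50 nL/well, DMSO. Schedule: ≥90 h infection period, 3 h prior cell attachment. Signal: luminescent β-galactosidase signal after 60 min lysis. Read-out: parasite load inhibition, %.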
Dynein transport – dynein cargo transport inhibition | z-score, hits read low | 3617.4 mouse cells, GR-EGFP nuclear translocation imaging; test concentration mostly 20 µM; stimulated with dexamethasone, 1 µM; active compounds read low | AID 1381 | 0.47% of 220,000 active;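 active = plate z-score of nuclear minus cytoplasmic receptor signal below a set negative limit, without overly bright fluorescence or cell loss, cut at about -3.5 in these data, passing the limit was not always enough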;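 note: z-score of nuclear minus cytoplasmic ring GR-EGFP intensity difference per well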
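Medium: Induction medium lacking tetracycline, stripped serum | Probe or stimulus: 1.0 µM final dexamethasone stimulus | Schedule: 48 h induction, then 1 h compound, then 30 min agonist, 37 °C | Signal: Automated 10x imaging of fixed Hoechst-stained cells | Evaluation: Per-cell GR-EGFP intensity, nucleus versus surrounding cytoplasmic ring, well-averaged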
L major viab – reduces viability of Leishmania major promastigotes | resazurin fluorescence viability | inhibition, % at 10 µM | 9% of 200,000 active | AID 1063; in the data active = inhibition above about 50%;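 note: promastigotes grown with compound for 44 hours at 28 °C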
CHOP inhibitor – blocks CHOP induction under ER stress | CHO-K1 CHOP-promoter luciferase, tunicamycin-induced, 15-18 h | inhibition, % at 10 µM | 3.8% of 220,000 active | AID 2732;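 active = compounds that reduced the stress-induced luciferase reporter signal by more than about 70% of percent inhibition, limit read from the data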;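 note: 0% = tunicamycin plus vehicle and 100% = wells without tunicamycin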
* marks the source's active call; other numbers are inactive results; nt = not tested or not shown; ! = a repeat was not active. The full list was thinned out, with hits kept by preference.

SMILES	XBP1 UPR activ	CHOP UPR activ	T cruzi repl	Dynein transport	L major viab	CHOP inhibitor
CCCCNC(=O)c1cc2c(=O)n3cccc(C)c3nc2n(Cc2ccccc2)c1=N	-1.2	-1.8	60.1*	-0.774	33.1	-7.6
Cc1ccc(N(C(=O)c2snc(C(N)=O)c2N)C(C(=O)NCc2ccccc2)c2ccncc2)c(C)c1 (configuration not stated)	1.1	0.8	13.7	nt	nt	nt
CC(=O)Nc1ccc(Nc2ccc(S(=O)(=O)C(F)(F)F)cc2[N+](=O)[O-])cc1	nt	nt	-4.0	1.67	56.3*	44.1
Nc1c(C(=O)NCc2ccccc2)c2nc3ccccc3nc2n1-c1ccc2c(c1)OCO2	7.8	3.5	41.4	-0.657	4.2	79.3*
CC(O)[C@@]1(O)CC[C@H]2[C@@H]3CC[C@H]4C[C@@H](O)CC[C@]4(C)C3=CC[C@@]21C (some centres not stated)	0.0	0.8	-8.8	nt	nt	nt
Fc1ccc(C(c2ccc(F)cc2)N2CCN(C/C=C/c3ccccc3)CC2)cc1	-5.4	-1.5	35.6	-0.637	52.6*	84.3*!
CC1Cc2ccccc2N1C(=O)C1CCN(S(=O)(=O)Cc2ccccc2)CC1 (configuration not stated)	-2.8	-1.3	0.2	-0.546	54.2*	37.9
CCC(C)NC(=O)CSc1nc2ccccc2c(=O)n1Cc1ccc(OC)cc1 (configuration not stated)	0.3	-1.2	1.8	-0.397	55.4*	32.1
COc1cc(S(=O)(=O)Nc2ccccc2C(=O)N2CCCCC2)ccc1NC(C)=O	-2.9	1.1	nt	nt	nt	nt
COc1ccc(/C=C/C(=O)c2ccccc2)cc1COc1ccccc1F	1.8	3.3	13.0	-0.499	62.1*	-15.8
CCc1cc(Cn2nc(-c3ccccc3)cc2C(=O)NCc2cccc(Br)c2)on1	-1.9	1.1	nt	nt	nt	nt
N#CC1=C(N)Oc2cc(O)c(C=Nc3ccccc3)cc2C1c1ccccc1 (configuration not stated)	-1.8	-1.6	-0.8	-0.683	1.4	60.4
CC(C)N(Cc1ccccc1)CC(O)COc1ccc(S(=O)(=O)N2CCOCC2)cc1Cl (configuration not stated)	4.3	0.9	17.9	-0.886	100.0*	10.5
C/C(CC(=O)Nc1cc(Cl)ccc1Cl)=N\NC(N)=S	0.6	-0.6	-3.8	1.92	-1.6	-14.2
CCN1C(=O)C(F)(CC)C(=O)c2ccccc21 (configuration not stated)	2.1	1.9	-2.5	0.98	-4.8	-3.5
Clc1cccc(CNCCNCc2cccc(Cl)c2)c1	-1.9	0.3	6.1	-1.13	75.4*	16.6
O=C(OCc1ccccc1)N1CCCC1/C=C/CN1CCOCC1 (configuration not stated)	-2.5	2.2	-9.9	-0.7	81.9*	-3.3
Cc1cc(C)c2c(N=NN3CCOCC3)[nH]nc2n1	0.6	1.3	0.5	-0.996	-10.8	27.2
COc1ccc(/C=N\NC(=O)c2ccc(F)cc2)cc1COc1ccccc1C(N)=O	-3.3	-0.5	-13.6	nt	nt	nt
O=C(/C=C/c1cccs1)N1CCN(c2ccc(O)cc2)CC1	0.0	0.5	23.9	-0.247	75.7*	-8.6
CCCCN(C(=O)c1cccc(S(=O)(=O)N2CCN(C)CC2)c1)c1c(N)n(CCC)c(=O)[nH]c1=O	2.2	-0.2	-4.4	nt	nt	nt
Cc1cccc(OCCCOc2cccc3cccnc23)c1C	-0.4	2.8	3.2	0.388	68.7*	34.5
COc1ccc(C(=O)OCCCN(C)C)cc1OC	-0.9	-0.9	19.7	0.203	58.4*	19.6
O=C(COc1ccc(C(=O)Nc2ccc(Cl)cc2)cc1)NCc1ccccc1	-0.7	-0.1	-9.9	-0.0308	-5.3	77.5*
CCOC(=O)c1ccc(NC(=O)N2CCN(CCc3ccccc3)CC2)cc1	-0.8	1.9	11.7	0.558	63.8*	23.0
